A short description of this series: Toxicity liver stage against HepG2, at 10uM. It is filed as cell-based. Also on record: test concentration 10 uM, cell line HepG2-A16-CD81EGFP. As to conditions: human, HepG2-A16-CD81EGFP cells; read-out: INHIBITION
In short, it runs like this: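 Uninfected HepG2-A16-CD81EGFP cells, 3 × 10^3 per well, 1536-well, plated on prespotted compound at 10 μM final, parasite-free screening media added to match infected plates; puromycin 10 μM positive, DMSO 0.5% negative; run in parallel with 48 h PbLuc assay at 37 °C, 5% CO2; viability by CellTiter-Glo luminescence, normalized to controls.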
For `CC(=O)N1CCC(N2CCOC[C@H]2c2nc(-c3ccc(Cl)s3)c[nH]2)CC1`, the cytotoxicity at 10 µM is 2.29%. As to `COCC(=O)NCCc1nc(N(C)C)ncc1-c1ccncc1`, the cytotoxicity at 10 µM is -3.46%.

With `Cc1nc(-c2ccccc2F)sc1C(=O)N1CCN(C)CC1`, the cytotoxicity at 10 µM came to 21%.

On to `CCC(CC)CN1CCN(CC(=O)Nc2ccc3nsnc3c2)CC1`, for which the cytotoxicity at 10 µM was -13.8%. For `CCOCC(C)(C)NC(=O)Nc1cc(F)ccc1OC`, the cytotoxicity at 10 µM was -3.12%. Then `CN(C)C(Cn1ccnc1-c1nccn1C)c1ccccc1Cl` (stereo not drawn), with -0.0184%. As to `Cc1nc(COC[C@@]23CCC[C@@H]2CN(CC2CCOCC2)C3)cs1`, the cytotoxicity at 10 µM was 7.98%.

`Cc1csc(N2CCCN(C(=O)c3nccnc3N)CC2)n1`: the cytotoxicity at 10 µM is -2.42%. Turning to `Cc1cc2n(n1)CC(CNC1CCN(C3CC3)CC1)CN2` (stereo not drawn), the cytotoxicity at 10 µM turned out to be 4.16%.

In the case of `CN(C)c1ncccc1CNC(=O)N1CCCC1c1ccsc1` (stereo not drawn), the cytotoxicity at 10 µM was -6.33%.

Take `O=C(Cc1cccs1)N1Cc2nc(CN3CCCC3)oc2C1`: the cytotoxicity at 10 µM was -2.87%.

As for `CCn1ncnc1C1CC(=O)NCc2nc(N3CCOCC3)sc21` (stereo not drawn), the cytotoxicity at 10 µM came out at 3.94%. As for `Cc1nc(N)cc(N2CCCC(COc3cccc(F)c3)C2)n1` (stereo not drawn), the cytotoxicity at 10 µM was -1.53%.

Take `FC(F)(F)c1ccccc1CCC1CCCN(Cc2cscn2)C1` (stereo not drawn): the cytotoxicity at 10 µM was 2.28%. To `NC(=O)C1(c2cnccn2)CCCN1Cc1cccc(Cl)c1` (stereo not drawn) belongs -2.5%.

On to `CCc1ccc(C(=O)N2CC[C@](C)(O)C(C)(C)C2)[nH]1`, for which the cytotoxicity at 10 µM stood at 2.43%. `Cc1ncsc1CCC(=O)NCc1cc2n(n1)CCN(C(=O)N(C)C)C2`: the cytotoxicity at 10 µM was 15.3%. Take `COc1ccc(Cl)cc1NC(=O)N(C)CC(O)COCCOC(C)C` (stereo not drawn): the cytotoxicity at 10 µM worked out at 11.3%. `CCN1C[C@@H]2CN(C(=O)C3CC=CC3)C[C@@H]2C1=O`: the cytotoxicity at 10 µM came out at 2.35%.

With `CCn1ccnc1CN1CCCC1c1noc(C2CC2)n1` (stereo not drawn), the cytotoxicity at 10 µM is -17.4%. For `COc1ccccc1OCc1nc(C(C)C)no1`, the cytotoxicity at 10 µM came to 14%.

Take `CC(=O)c1c(F)cccc1NC1CCN(S(=O)(=O)C2CC2)CC1`: the cytotoxicity at 10 µM came to 12.5%. `CSCC[C@H](N)C(=O)NCc1cc2n(n1)CCCN(C(=O)C1CCC1)C2`: the cytotoxicity at 10 µM is -12.9%. For the compound `CC(=O)NCc1noc2c1CN(Cc1cnn(C)c1)CC2`, the cytotoxicity at 10 µM is -1.71%. As for `CC(C)NC1CCCc2nc(-c3ccccc3)ncc21` (stereo not drawn), the cytotoxicity at 10 µM turned out to be 16.1%.

On to `CCO[C@H]1CN(C)C[C@@H]1NC(=O)c1cc(C)nc2ccc(C)cc12`, for which the cytotoxicity at 10 µM is 4.15%.

Take `O=C(Nc1cccnc1)[C@H]1C[C@H]2OCC[C@H]2N(Cc2ccc(F)cc2)C1`: the cytotoxicity at 10 µM came out at 0.592%. Consider `CCOc1ccc(CNCc2cccnc2N(C)C)cc1`, for which the cytotoxicity at 10 µM was -6.5%. Consider `OC1(CN2CCC(Oc3cccnc3)CC2)CNCCOC1` (stereo not drawn), for which the cytotoxicity at 10 µM is 5.92%. With `Cc1cc(C2CCCN2Cc2ccn(C)c(=O)c2)on1` (stereo not drawn), the cytotoxicity at 10 µM was -6.04%. For `Cc1cccc(CN2CC[C@@H]3[C@@H]2CCN3C(=O)c2cc(C)oc2C)n1`, the cytotoxicity at 10 µM was -4.42%. As to `CCOCc1nn(CC2CC2)c2c1CN(C(=O)c1ccno1)CC2`, the cytotoxicity at 10 µM worked out at 1.99%. Turning to `CS(=O)(=O)c1nnc(NC(=O)CCc2cc(F)ccc2F)[nH]1`, the cytotoxicity at 10 µM was -16.6%. Then `Cc1ccc2oc(C(=O)N3CCCC(n4nc(C)cc4C)C3)cc2n1` (stereo not drawn), with 1.25%. `CCC(=O)NC1CCN(c2cccc(OC(F)(F)F)c2)C1=O` (stereo not drawn): the cytotoxicity at 10 µM is -11.5%. Then `Cc1ncc(CN2CCOC(CNc3cccnn3)C2)s1` (stereo not drawn), with -19.8%; and `CC(=O)N1C[C@H]2CC[C@@H](C1)N(C(=O)CCc1n[nH]c3c1CCCC3)C2`, with 10.3%. Regarding `O=C(CCc1nc2cc(Br)cnc2[nH]1)NCCCN1CCOCC1`, the cytotoxicity at 10 µM is -2.67%. `COCc1ncc(CN2CC[C@@](C)(O)[C@@H](Cc3ccccc3)C2)cn1`: the cytotoxicity at 10 µM worked out at 12.1%. Turning to `CCOc1ccc(NC(=O)c2cc3c([nH]c2=O)CCC3)cc1`, the cytotoxicity at 10 µM amounted to 6.5%. Take `Cc1nccn1-c1cccc(N2CCC(OCC3CCCCO3)CC2)n1` (stereo not drawn): the cytotoxicity at 10 µM was determined as 11.3%. In the case of `O=C(NCCN1CCCCC1)C(c1ccccc1)N1CCCC1` (stereo not drawn), the cytotoxicity at 10 µM was -1.46%. In the case of `CCOC1COC2(CCN(Cc3cccc(F)c3)CC2)C1` (stereo not drawn), the cytotoxicity at 10 µM turned out to be 5.47%. As to `Cn1nc(CN2CCCC2)c2c1CN(C(=O)c1ccncc1F)CC2`, the cytotoxicity at 10 µM is -154%. Consider `Cn1cnc2c1CCN(Cc1csc(Cc3ccccc3)n1)C2`, for which the cytotoxicity at 10 µM is -5.4%. `CCc1nc(C)c(C(=O)NCCN2CCN(C(C)=O)CC2)s1`: the cytotoxicity at 10 µM is -10.4%.

For `CS(=O)(=O)N(Cc1ccon1)c1cccc(Br)c1`, the cytotoxicity at 10 µM was determined as 7.57%. Consider `CC(C(=O)N(C)Cc1ccc(Br)o1)n1cccn1` (stereo not drawn), for which the cytotoxicity at 10 µM turned out to be 4.9%. As for `O=C1CCC2(CCN(Cc3cscn3)CC2)CN1CCCO`, the cytotoxicity at 10 µM is -5.26%. To `CC(NC(=O)NCCCn1cccn1)c1ccccn1` (stereo not drawn) belongs -11.5%. As for `CCC(=O)NC1CCCN(C(=O)c2ccc(OCC3CC3)nc2)C1` (stereo not drawn), the cytotoxicity at 10 µM came out at 15.2%. As to `COc1c(CNCc2cccc(Cn3ccnc3C)c2)c(C)nn1C`, the cytotoxicity at 10 µM was found to be 23.8%. For the compound `CCNc1ccnc(CN2CCCC2C(=O)Nc2nccs2)c1` (stereo not drawn), the cytotoxicity at 10 µM amounted to 4.32%. For the compound `Cc1cnn(CC2CCCN2Cc2coc(-c3cccs3)n2)c1` (stereo not drawn), the cytotoxicity at 10 µM was -3.01%.

Turning to `CCc1ccccc1CN1CCC(N2CCCC2=O)CC1`, the cytotoxicity at 10 µM is -2.53%. As to `O=C(NCC1CC1)[C@H]1C[C@H]2CN(C(=O)NCc3ccccc3)C[C@@H]1O2`, the cytotoxicity at 10 µM was 4.97%. With `CCOC(=O)Cc1cs/c(=N/C(=O)COc2cnc(C)cc2O)[nH]1`, the cytotoxicity at 10 µM was 4.62%.

Consider `COc1cccc(OCc2cc(C(=O)NC[C@@H]3CCCN3)n[nH]2)c1`, for which the cytotoxicity at 10 µM is 0.732%. Then `COc1ccc(S(=O)(=O)NC(=O)COc2ccc3c(c2)CCC3)cc1`, with -6.72%; and `N#Cc1cnc(NCCCN2C(=O)COc3ccccc32)c(Cl)c1`, with -3.64%.

Consider `Cc1nc(N2CCCC(C)C2)nc2cc(S(C)(=O)=O)ccc12` (stereo not drawn), for which the cytotoxicity at 10 µM is -24.2%. For `CC(=O)N1CCC2(CC1)CC(C(C)C)=NO2`, the cytotoxicity at 10 µM was 8.74%. With `Cn1cc(N2CC[C@@H]3CN(Cc4ccncc4)C[C@H]3C2=O)cn1`, the cytotoxicity at 10 µM was -103%. Then `O=C(NCC(Cc1cccc(F)c1)n1cccc1)C1CC1` (stereo not drawn), with 1.22%; and `CN(C)Cc1noc2c1CN(Cc1ccsc1)CC2`, with -2.88%. In the case of `CNc1cc(N2CCCC2CNCc2cccs2)ncn1` (stereo not drawn), the cytotoxicity at 10 µM is -12.3%.

Take `CN(CC1CCN(c2ccccc2)C1)c1ccc(Cn2ccnc2)cn1` (stereo not drawn): the cytotoxicity at 10 µM is -142%. Turning to `CCN(CC)c1ccc(NS(=O)(=O)c2cncc(F)c2)cn1`, the cytotoxicity at 10 µM was -8.37%. As to `NC(=O)CN1CCC(C(=O)NCC(O)c2cccc(F)c2)CC1` (stereo not drawn), the cytotoxicity at 10 µM is 10.8%. In the case of `CC(NC(=O)c1ccoc1)C(=O)N(C)Cc1cccc(C(F)(F)F)c1` (stereo not drawn), the cytotoxicity at 10 µM is -13.6%. Take `CCn1cnnc1CNC(=O)N1CCN(c2cccs2)CC1`: the cytotoxicity at 10 µM was -2.07%. As for `CCN(CC(C)O)C(=O)Nc1cnn(CCOC)c1` (stereo not drawn), the cytotoxicity at 10 µM is -11.6%.

Take `O=C(NCC1(O)CCOC1)NCC1(c2ccccc2Cl)CC1` (stereo not drawn): the cytotoxicity at 10 µM is -45.7%. With `COc1cccc(C(=O)NS(=O)(=O)c2cncc(Br)c2)c1OC`, the cytotoxicity at 10 µM is 0.684%. Take `Cc1nc(C)c(C)c(N2CCC3(CCN(C)C3)C2)n1` (stereo not drawn): the cytotoxicity at 10 µM was -4.88%. To `CC(C)c1nn(C)c(N(C)C)c1CNCC(O)c1ccccc1` (stereo not drawn) belongs -1.83%; to `O=C(Cc1cc(F)cc(Cl)c1)N[C@@H]1CCNC[C@H]1O`, -3.66%. Consider `Cc1ncoc1C(=O)N1CC[C@@]2(C[C@H](NS(C)(=O)=O)CCO2)C1`, for which the cytotoxicity at 10 µM was -73%. To `Cc1ccc(CNc2cc(C(=O)N3CCOCC3)nc(C)n2)cc1` belongs -1.61%; to `CCOCC1CN(C(=O)c2ccnnc2)Cc2cnn(CC)c21` (stereo not drawn), -77.8%; to `CCc1nc(CCNc2ncccc2C#N)sc1C`, 15.4%. As for `Cn1ccnc1CN1CCN(CC(=O)NCc2cccs2)CC1`, the cytotoxicity at 10 µM was -8.25%. As to `O=C(c1cscn1)N1CCC2(CN(Cc3ccoc3)C2)C1`, the cytotoxicity at 10 µM was determined as 7.2%.

In the case of `CNC(=O)c1ccc(Cn2ccnc2S(C)(=O)=O)cc1`, the cytotoxicity at 10 µM was -3.83%. `Cc1nnc(NCc2ccc(Cl)cc2)o1`: the cytotoxicity at 10 µM worked out at 3.79%. For `Cc1cc(C(=O)NCC2(N(C)C)CCCC2)c(C)n1-c1cccnc1`, the cytotoxicity at 10 µM is -8.41%. To `CCOc1cccc(CNc2ccccc2C(F)(F)F)c1O` belongs -4.17%; to `CN1CCCC(Cc2nccnc2Cl)CC1` (stereo not drawn), 0.368%; to `O=C1CCCN1CCN1CCCC(c2ccn[nH]2)C1` (stereo not drawn), -16.7%. As to `O=C(Nc1cccnc1-n1cc(Cl)cn1)C1CC1`, the cytotoxicity at 10 µM was -42.7%. For the compound `O=C(CCc1nnc2ccccn2c1=O)NCc1ccc2c(c1)OCO2`, the cytotoxicity at 10 µM is -0.403%.

Regarding `Cc1cnn(C2CCCN(C(=O)c3cccc(Cn4ccnc4)c3)C2)c1` (stereo not drawn), the cytotoxicity at 10 µM was -1.03%.

`Cn1ccc2c(NC(=O)Cn3ncc4c(c3=O)CCCC4)cccc21`: the cytotoxicity at 10 µM stood at 2.33%. On to `CCc1nnnn1Cc1csc(N(C)C(C)=O)n1`, for which the cytotoxicity at 10 µM came out at 0.63%. On to `CC(=O)N1CCC(Oc2ccc(Cl)cn2)CC1`, for which the cytotoxicity at 10 µM is -19.5%. Consider `CCOCCC(=O)Nc1cccc(Cl)c1COC`, for which the cytotoxicity at 10 µM was -3.81%. As for `CNC(=O)NC(=O)CN(CC(C)O)c1ccccc1` (stereo not drawn), the cytotoxicity at 10 µM was 10.9%. Consider `CN(CC1(CO)CCCC1)[C@@H]1c2ccccc2C2(CCNCC2)[C@H]1O`, for which the cytotoxicity at 10 µM came out at 1.44%.

The record behind these values is ChEMBL document CHEMBL4513216, “Probing the Open Global Health Chemical Diversity Library for Multistage-Active Starting Points for Next-Generation Antimalarials” (ACS Infect Dis, 2020).
